Here are results for 24 compounds from ChEMBL document CHEMBL3286382, “Synthesis and biological evaluation of imidazo[1,2-a]pyrimidines and imidazo[1,2-a]pyridines as new inhibitors of the Wnt/β-catenin signaling” (Eur J Med Chem, 2014).

The subject of data set [1] is HT-29. The data set can be described thus: Inhibition of Wnt signaling in human HT29 cells assessed as inhibition of beta-catenin-mediated Tcf/Lef transcriptional activity after 24 hrs by dual luciferase reporter gene assay relative to control. It counts as cell-based. As to conditions: HT-29, 24 h. In general terms: In a reporter assay the amount or activity of a reporter protein is the signal.

The test system of data set [2] is HT-29. The experiment in a line: Antiproliferative activity against human HT-29 cells after 72 hrs by MTT assay. The format is functional. Conditions: HT-29, 72 h. The method, boiled down:
(§1)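 Cells grown in DMEM with 10% FBS, penicillin G, streptomycin and L-glutamine, seeded 7 x 10^3 per well, left 24 h, then exposed to scalar concentrations in complete medium for 72 h at 37 °C, 5% CO2. Viability read by MTT; IC50 taken as the concentration giving 50% inhibition of proliferation.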
For orientation: Tetrazolium assays rely on reduction of a dye to a coloured formazan, in cell work by metabolically active cells.

Another data set concerns A549. The data set can be described thus: Antiproliferative activity against human A549 cells after 72 hrs by MTT assay. The format is functional. Conditions: A549, 72 h. In short, it runs like this:
as §1

The subject of the next data set is LoVo. The experiment in a line: Antiproliferative activity against human LoVo cells after 72 hrs by MTT assay. The format is functional. The method, boiled down: as §1
Another data set relates to HepG2. The experiment in a line: Antiproliferative activity against human HepG2 cells after 72 hrs by MTT assay. It counts as functional. Conditions: HepG2, 72 h. In short, it runs like this: as §1
Data set [3] concerns HT-29. The experiment in a line: Inhibition of Wnt signaling in human HT29 cells assessed as inhibition of beta-catenin-mediated Tcf/Lef transcriptional activity at 25 uM after 24 hrs by dual luciferase reporter gene assay relative to control. The format is cell-based. In short, it runs like this: (§2)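 HT-29 cells (1.4 x 10^4) were co-transfected with 1 µg BAT-LUX, which carries 7 TCF sites and the siamois promoter driving firefly luciferase, plus 1 µg Renilla vector. Cells were then treated at 37 °C for 24 h, with or without the GSK-3β inhibitor LiCl. Dual-Glo readout; values are the mean firefly/Renilla ratio.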

For data set [4], the system named is HT-29. The experiment in a line: Inhibition of Wnt signaling in human HT29 cells assessed as inhibition of beta-catenin-mediated Tcf/Lef transcriptional activity at 25 uM after 24 hrs by dual luciferase reporter gene assay relative to control in presence of GSK-3beta inhibitor LiCl. It counts as cell-based. The method, boiled down:
as §2

Data set [5] deals with HT-29. The experiment in a line: Inhibition of Wnt/beta-catenin signaling in human HT29 cells assessed as […] in axin2 mRNA expression at 25 uM after 24 hrs by quantitative real-time PCR assay. It counts as cell-based. The method, boiled down:
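Total RNA was extracted with TRIzol from HT-29 cells treated for 24 h. Transcripts were measured by real-time RT-PCR with GUS as the reference gene, and expression was expressed relative to untreated cells.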
(Quantitative PCR measures a nucleic acid by following its amplification.)

For data set [6], the system named is HT-29. The data set can be described thus: Inhibition of Wnt signaling in human HT29 cells assessed as beta-catenin dephosphorylation at S33/37/T41 residues at 25 uM after 24 hrs by Western blot analysis. The format is cell-based. The method, boiled down: (§3)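 After 24 h exposure, HT-29 cells were washed in cold PBS, lysed on ice for 30 min and cleared at 15 000 g, 4 °C. 10 µg protein was run on 12% SDS-PAGE and transferred to PVDF. Blots were probed with specific primary antibodies, then peroxidase-labelled secondaries, and developed by ECL. β-actin re-probing served as the loading control.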

The subject of data set [7] is HT-29. The experiment in a line: Inhibition of Wnt/beta-catenin signaling in human HT29 cells assessed as GSK3-beta dephosphorylation at Ser21/Ser9 residues at 25 uM after 24 hrs by Western blot analysis. It counts as cell-based. The method, boiled down:
as §3

For data set [8], the system named is HT-29. The data set can be described thus: Inhibition of Wnt/beta-catenin signaling in human HT29 cells assessed as […] protein level at 25 uM after 24 hrs by Western blot analysis. The format is cell-based. The method, boiled down: as §3
Data set [9] has as its system HT-29. The data set can be described thus: Inhibition of Wnt signaling in human HT29 cells assessed as increase in cytoplasmic beta-catenin at 25 uM after 24 hrs by fluorescence microscopy. It counts as cell-based. In short, it runs like this: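 Cells were fixed in cold 4% formaldehyde for 15 min and stained with anti-β-catenin (mouse, 1:50), then an Alexa-conjugated secondary, with DAPI counterstain. Images were taken on a video-confocal microscope with a 60x objective.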

The nature of data set [10]: Antiproliferative activity against human fibroblasts after 72 hrs by MTT assay. The format is cell-based, Fibroblast.

Activity calls are given as the source filed them. No cut-off for these calls is given here.

By IC50 is commonly meant the concentration that inhibits the measured activity by half. As usually defined, the GI50 is the concentration giving 50% growth inhibition. A higher GI50 goes with lower sensitivity of the cells. As to `Cc1ccn2cc(-c3ccc([N+](=O)[O-])cc3)nc2c1`, the IC50 with HT-29 [1] turned out to be 23.1 µM. Moreover, the results for the GI50 with HT-29 [2] and in the data set on A549 were above 100 µM and 62.4 µM, respectively.
For the compound `COc1cc(OC)n2cc(-c3ccc([N+](=O)[O-])cc3)nc2n1`, the IC50 with HT-29 [1] worked out at 57.8 µM. Besides, the GI50 with HT-29 [2] was above 100 µM; in the data set on LoVo, 70.6 µM; in the data set on HepG2 it was 35.9 µM; in the data set with A549 it was 36.6 µM.
As for `Cc1ccn2cc(-c3ccc(N)cc3)nc2c1`, the IC50 with HT-29 [1] is 42.2 µM. Moreover, the GI50 is 93.6 µM in the data set with HT-29 [2] and above 100 µM with A549.
On to `Cc1ccc2nc(-c3ccc(N(Cc4ccccc4)Cc4ccccc4)cc3)cn2c1`, for which the IC50 in the data set on HT-29 [1] was 19.5 µM. Also, the GI50 turned out to be 37.6 µM in the data set on HT-29 [2] and 60 µM in the data set with A549.
On to `COc1cc(OC)n2cc(-c3ccc(N)cc3)nc2n1`, for which the IC50 with HT-29 [1] stood at 14.3 µM. The GI50 with HT-29 [2], in the data set with LoVo, in the data set with HepG2 and in the data set with A549 was above 100 µM in each case.
As for `CC(=O)Nc1cc(=O)n(CC(C)C)c(SCc2ccccc2)n1`, in the data set with HT-29 [1], the 50% inhibitory concentration (IC50) was found to be 43 µM. The GI50 in the data set on HT-29 [2] is 68.4 µM; in the data set with LoVo it was 58.5 µM; with HepG2, 67.6 µM; in the data set with A549, 46.4 µM.
Regarding `CC(C)COc1cc(N)nc(SCc2ccccc2)n1`, the IC50 in the data set on HT-29 [1] is 72.2 µM. Also, the GI50 in the data set with HT-29 [2] is 40 µM; with LoVo, 54.5 µM; with HepG2, 60.8 µM; in the data set on A549, 18.7 µM.
Taken in the same sequence, the figures for `Nc1cc(=O)n(Cc2ccccc2)c(SCc2ccccc2)n1` were 54.3 µM, 100 µM, 84.9 µM, 97.8 µM and above 100 µM.
For `Cc1cc(OCc2ccccc2)n2cc(-c3ccc([N+](=O)[O-])cc3)nc2n1`, in the data set with HT-29 [1], the IC50 was found to be 16.1 µM. The GI50 is above 100 µM with HT-29 [2], 74.9 µM in the data set on LoVo, above 100 µM in the data set on HepG2 and 71 µM with A549.
Regarding `CCCSc1nc(N)cc(OCc2ccccc2)n1`, the IC50 in the data set on HT-29 [1] amounted to 22.3 µM. For the same compound, the GI50 in the data set with HT-29 [2] worked out at 88.2 µM; in the data set on LoVo, 54.2 µM; in the data set on HepG2, 87.1 µM; with A549 it was 51 µM.
For `Cc1ccc2nc(-c3ccc(NC(=O)c4ccccc4C(=O)O)cc3)cn2c1`, the concentration for half-maximal inhibition (IC50) with HT-29 [1] was 9.7 µM. The GI50 in the data set on HT-29 [2] is above 100 µM; in the data set with LoVo it was 90.7 µM; with HepG2, above 100 µM; in the data set with A549, above 100 µM. Also, the inhibition result with HT-29 [3], in the data set on HT-29 [4], in the data set with HT-29 [5], with HT-29 [6], in the data set with HT-29 [8] and in the data set on HT-29 [9] was “Active” each time. Also, in the data set on HT-29 [7], the inhibition entry is “inactive”.
Regarding `Cc1ccc2nc(-c3ccc(N)cc3)cn2c1`, the IC50 in the data set on HT-29 [1] was found to be 52.6 µM. For the same compound, the GI50 in the data set with HT-29 [2] is 82.9 µM; in the data set on LoVo it was 65.2 µM; with HepG2, above 100 µM; in the data set with A549, above 100 µM.
`CC(=O)Nc1cc(OCC(C)C)nc(SCc2ccccc2)n1`: the IC50 in the data set on HT-29 [1] is above 100 µM. Also, the concentration for 50% growth inhibition (GI50) with HT-29 [2] amounted to 35.7 µM; in the data set with LoVo it was 53.9 µM; in the data set on HepG2, 64.4 µM; in the data set on A549, 19.9 µM.
Taken in the same sequence, the figures for `CC(=O)Nc1cc(OCc2ccccc2)nc(SCc2ccccc2)n1` were 46.2 µM, 65.8 µM, 40 µM, 42.9 µM and 35.2 µM.
`CNc1ccc(-c2cn3c(OC)cc(OC)nc3n2)cc1`: the IC50 in the data set with HT-29 [1] was found to be 72.2 µM. In addition, the GI50 in the data set on HT-29 [2], with LoVo, with HepG2 and in the data set with A549 was above 100 µM each time.
In the case of `Cc1ccc2nc(-c3ccc([N+](=O)[O-])cc3)cn2c1`, in the data set with HT-29 [1], the 50% inhibitory concentration (IC50) is 6.2 µM. Besides, the GI50 in the data set on HT-29 [2], in the data set on LoVo, with HepG2 and with A549 was above 100 µM in each case. The inhibition entry with HT-29 [3], in the data set with HT-29 [4], with HT-29 [5] and with HT-29 [9] was “Active” each time. Further, the inhibition entry with HT-29 [7] is “inactive”.
As for `CC(C)Cn1c(SCc2ccccc2)nc(N)cc1=O`, the IC50 in the data set on HT-29 [1] stood at 30.7 µM. The GI50 with HT-29 [2] was above 100 µM; in the data set with LoVo, 68 µM; in the data set on HepG2, 77 µM; in the data set with A549 it was 83.3 µM.
As for `Cc1ccn2cc(-c3ccc(NCc4ccccc4)cc3)nc2c1`, the IC50 with HT-29 [1] was found to be 17.8 µM. Moreover, growth in the data set with HT-29 [2] was halved (GI50) at 17.5 µM. The compound further came in with a GI50 at 72 h in [10] above 100 µM.
`CCCSc1nc(NC(C)=O)cc(OCc2ccccc2)n1`: the IC50 in the data set on HT-29 [1] was determined as 81.8 µM. In addition, the GI50 in the data set on HT-29 [2] worked out at 59.9 µM; in the data set on LoVo, 54.9 µM; with HepG2, 75.1 µM; in the data set on A549, 75.7 µM.
As to `Cc1ccn2cc(-c3ccc(NC(=O)c4ccccc4C(=O)O)cc3)nc2c1`, the IC50 in the data set with HT-29 [1] was above 100 µM. The GI50 in the data set with HT-29 [2] and in the data set on A549 was above 100 µM throughout.
Turning to `COc1cc(OC)n2cc(-c3ccc(N(Cc4ccccc4)Cc4ccccc4)cc3)nc2n1`, in the data set on HT-29 [1], the IC50 came out at 67 µM. Also, the GI50 was above 100 µM in the data set on HT-29 [2], 61.9 µM with LoVo, above 100 µM with HepG2 and 7 µM with A549.
For the compound `Nc1cc(OCc2ccccc2)nc(SCc2ccccc2)n1`, the IC50 in the data set with HT-29 [1] is above 100 µM. Moreover, the GI50 in the data set with HT-29 [2] was 53.9 µM; in the data set on LoVo it was 53.7 µM; in the data set on HepG2, 49 µM; with A549, 46.2 µM.
In the case of `COc1cc(OC)n2cc(-c3ccc(NCc4ccccc4)cc3)nc2n1`, the IC50 with HT-29 [1] is 34.6 µM. Moreover, the 50% growth inhibitory concentration (GI50) in the data set on HT-29 [2], in the data set with LoVo, in the data set with HepG2 and with A549 was above 100 µM each time.
On to `O=C1[C@H](Cc2ccc(O)cc2)N2C(=O)CCN(C(=O)NCc3ccccc3)[C@H]2CN1Cc1cccc2ccccc12`, for which, in the data set on HT-29 [1], the IC50 was 18.7 µM. Moreover, the GI50 in the data set with HT-29 [2] turned out to be 17.2 µM; with LoVo, 15.6 µM; in the data set on HepG2, 12.7 µM; in the data set with A549 it was 6.1 µM. Also, the inhibition entry in the data set with HT-29 [3], in the data set with HT-29 [4] and in the data set on HT-29 [5] was “Active” in each case.
